Experiments:
[1] = Inhibition of IGFR
How it was run: (§1)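 In-house kinase selectivity panel of 30 kinases; enzyme inhibition values reported in µM.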

[2] = biological target: T1, Tyrosine-protein kinase ITK/TSK (Homo sapiens, UniProt Q08881); assay: Inhibition of Itk; how it was run: as §1
T1 sequence (Q08881 whole entry): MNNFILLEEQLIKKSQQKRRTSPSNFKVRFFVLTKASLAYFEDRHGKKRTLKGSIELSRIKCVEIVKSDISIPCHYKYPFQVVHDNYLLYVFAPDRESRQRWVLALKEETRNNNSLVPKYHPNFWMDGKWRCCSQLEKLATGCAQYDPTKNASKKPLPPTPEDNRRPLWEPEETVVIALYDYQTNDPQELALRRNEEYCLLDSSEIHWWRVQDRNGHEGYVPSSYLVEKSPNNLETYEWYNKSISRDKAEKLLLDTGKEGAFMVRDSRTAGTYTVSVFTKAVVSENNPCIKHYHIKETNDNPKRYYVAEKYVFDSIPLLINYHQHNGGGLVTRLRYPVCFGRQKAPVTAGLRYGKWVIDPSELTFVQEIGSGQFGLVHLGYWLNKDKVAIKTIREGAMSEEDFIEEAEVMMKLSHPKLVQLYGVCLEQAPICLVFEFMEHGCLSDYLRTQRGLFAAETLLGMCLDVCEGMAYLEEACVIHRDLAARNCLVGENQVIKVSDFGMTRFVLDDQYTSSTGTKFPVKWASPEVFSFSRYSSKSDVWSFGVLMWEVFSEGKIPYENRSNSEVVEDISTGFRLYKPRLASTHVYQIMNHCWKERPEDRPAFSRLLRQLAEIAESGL

[3] = biological target: Proto-oncogene tyrosine-protein kinase Src (Homo sapiens, UniProt P12931); assay: Inhibition of Src; how it was run: as §1
[4] = biological target: T2, Inhibitor of nuclear factor kappa-B kinase subunit beta (Homo sapiens, UniProt O14920); assay: Inhibition of IKK2-mediated phosphorylation of GST-IkappaBalpha fusion protein afterr 60 mins by fluorescence polarization assay
T2 sequence (O14920 whole entry): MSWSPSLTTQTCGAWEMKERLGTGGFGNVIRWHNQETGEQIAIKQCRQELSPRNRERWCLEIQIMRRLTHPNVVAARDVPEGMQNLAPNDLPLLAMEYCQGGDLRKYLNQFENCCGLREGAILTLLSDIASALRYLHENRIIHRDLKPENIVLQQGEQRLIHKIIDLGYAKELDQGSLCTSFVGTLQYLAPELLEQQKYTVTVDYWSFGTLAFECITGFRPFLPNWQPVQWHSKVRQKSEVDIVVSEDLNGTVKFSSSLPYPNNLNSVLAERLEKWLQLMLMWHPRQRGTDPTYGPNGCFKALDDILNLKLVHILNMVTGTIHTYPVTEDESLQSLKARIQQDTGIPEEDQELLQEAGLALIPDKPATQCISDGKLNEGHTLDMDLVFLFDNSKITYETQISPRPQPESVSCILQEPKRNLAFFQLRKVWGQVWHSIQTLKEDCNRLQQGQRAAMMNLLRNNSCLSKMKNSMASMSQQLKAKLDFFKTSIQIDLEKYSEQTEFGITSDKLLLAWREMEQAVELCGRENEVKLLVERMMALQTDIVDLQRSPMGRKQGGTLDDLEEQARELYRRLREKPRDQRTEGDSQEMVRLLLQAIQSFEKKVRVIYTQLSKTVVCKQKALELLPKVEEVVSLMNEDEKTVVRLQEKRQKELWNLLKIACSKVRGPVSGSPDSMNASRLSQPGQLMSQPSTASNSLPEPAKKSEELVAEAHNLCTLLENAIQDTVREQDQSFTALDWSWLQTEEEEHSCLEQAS
How it was run: (§2)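 GST-IκBα (50 µg/mL) with 20 µM ATP in 25 mM Tris-HCl pH 7.5, 7.5 mM MgCl2, 1 mM DTT, 5% glycerol, BSA; reaction started by adding IKK enzyme (IKK-2 typically 3 µg/mL final) at room temperature. Stopped after 60 min with 33 mM EDTA. Phospho-IκBα quantified by fluorescence polarization, competing with a fluorescein-labelled phosphopeptide for anti-phospho-IκBα antibody.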

[5] = biological target: Serine/threonine-protein kinase PLK1 (Homo sapiens, UniProt P53350); assay: Inhibition of Plk1; how it was run: as §1
[6] = tested on: PBMC; assay: Inhibition of LPS-induced TNFalpha production in human PBMC preincubated for 30 mins before LPS challenge measured afterr 6 hrs by ELISA; type: functional, cell-based
How it was run: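 PBMCs from healthy donor blood, isolated over ficoll in RPMI containing EDTA and polymyxin, then resuspended in RPMI/10% FBS at 1 × 10^6 cells/mL. Compound preincubated 30 min, then LPS added (25 ng/mL final). Incubated 6 h at 37 °C, 5% CO2; supernatant TNF-α measured by ELISA.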

[7] = biological target: T3, Inhibitor of nuclear factor kappa-B kinase subunit epsilon (Homo sapiens, UniProt Q14164); assay: Inhibition of IKKepsilon; how it was run: as §1
T3 sequence (Q14164 whole entry): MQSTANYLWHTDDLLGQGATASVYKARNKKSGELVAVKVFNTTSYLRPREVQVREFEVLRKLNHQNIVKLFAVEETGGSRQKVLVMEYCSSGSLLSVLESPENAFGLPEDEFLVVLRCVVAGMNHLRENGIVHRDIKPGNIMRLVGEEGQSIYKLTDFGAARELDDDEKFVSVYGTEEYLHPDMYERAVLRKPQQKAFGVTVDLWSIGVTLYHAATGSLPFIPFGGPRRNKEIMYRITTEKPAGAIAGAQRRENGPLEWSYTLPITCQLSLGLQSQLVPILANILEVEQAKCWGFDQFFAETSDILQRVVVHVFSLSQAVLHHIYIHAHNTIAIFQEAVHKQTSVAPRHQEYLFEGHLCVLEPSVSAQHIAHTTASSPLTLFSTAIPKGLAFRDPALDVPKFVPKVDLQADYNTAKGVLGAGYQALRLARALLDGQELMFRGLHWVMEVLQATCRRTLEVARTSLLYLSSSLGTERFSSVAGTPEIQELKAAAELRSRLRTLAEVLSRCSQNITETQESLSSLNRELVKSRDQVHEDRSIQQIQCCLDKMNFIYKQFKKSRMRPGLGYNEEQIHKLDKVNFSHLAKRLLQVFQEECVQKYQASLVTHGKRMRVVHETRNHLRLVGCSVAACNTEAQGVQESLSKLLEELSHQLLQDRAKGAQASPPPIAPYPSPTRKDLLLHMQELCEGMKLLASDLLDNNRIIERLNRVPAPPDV

[8] = biological target: T4, Inhibitor of nuclear factor kappa-B kinase subunit alpha (Homo sapiens, UniProt O15111); assay: Inhibition of IKK1-mediated phosphorylation of GST-IkappaBalpha fusion protein afterr 60 mins by fluorescence polarization assay; how it was run: as §2
T4 sequence (O15111 whole entry): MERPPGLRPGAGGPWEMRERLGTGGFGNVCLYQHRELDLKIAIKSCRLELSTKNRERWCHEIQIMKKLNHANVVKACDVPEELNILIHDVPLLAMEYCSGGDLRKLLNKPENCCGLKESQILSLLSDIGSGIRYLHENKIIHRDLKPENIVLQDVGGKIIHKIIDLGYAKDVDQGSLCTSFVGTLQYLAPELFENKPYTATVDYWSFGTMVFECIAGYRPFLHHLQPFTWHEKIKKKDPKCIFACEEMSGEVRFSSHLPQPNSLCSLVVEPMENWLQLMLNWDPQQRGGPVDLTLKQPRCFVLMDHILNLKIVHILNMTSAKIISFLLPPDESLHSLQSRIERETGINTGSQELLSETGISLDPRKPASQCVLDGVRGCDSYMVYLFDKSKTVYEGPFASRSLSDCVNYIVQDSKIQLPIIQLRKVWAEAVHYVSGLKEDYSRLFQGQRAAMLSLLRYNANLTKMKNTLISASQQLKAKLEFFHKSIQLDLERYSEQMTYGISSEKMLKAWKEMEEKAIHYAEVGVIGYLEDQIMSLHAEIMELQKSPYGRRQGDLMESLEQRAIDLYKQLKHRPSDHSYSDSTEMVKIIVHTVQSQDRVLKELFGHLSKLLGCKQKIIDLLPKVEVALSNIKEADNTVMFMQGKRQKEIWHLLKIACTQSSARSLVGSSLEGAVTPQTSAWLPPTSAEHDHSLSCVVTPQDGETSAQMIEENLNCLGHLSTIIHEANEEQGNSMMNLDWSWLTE

[9] = biological target: Tyrosine-protein kinase BTK (Homo sapiens, UniProt Q06187); assay: Inhibition of Btk; how it was run: as §1
[10] = biological target: Cyclin-dependent kinase 2 (Homo sapiens, UniProt P24941); assay: Inhibition of Cdk2; how it was run: as §1
[11] = tested on: Liver microsomes; assay: Metabolic stability in human liver microsomes assessed as clearance at 3 uM after 1 hr; type: ADME, Microsome
How it was run: (§3)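 Liver microsomes (mouse, human or rat) at 1 mg/mL protein with 3 µM compound in 65 mM phosphate buffer pH 7.4 and 1 mM NADPH, 37 °C, 1 h. Samples taken at 0 and 15 min and quenched with acetonitrile. Metabolic rate calculated from parent disappearance between 0 and 15 min.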

[12] = Metabolic stability in mouse liver microsomes assessed as clearance at 3 uM after 1 hr; type: ADME, Microsome; how it was run: as §3
[13] = Clearance in rat at 2 mg/kg, iv; type: ADME, organism-based; design: dose 2 mg/kg, route intravenous; details: in vivo
How it was run: (§4)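 Some compounds were dosed as a cassette of five compounds at 2 mg/kg each, after prescreening to exclude potent CYP inhibitors (IC50 < 10 µM).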

[14] = tested on: Liver microsomes; assay: Metabolic stability in rat liver microsomes assessed as clearance at 3 uM after 1 hr; type: ADME, Microsome; how it was run: as §3
[15] = Half life in rat at 2 mg/kg, iv; type: ADME, organism-based; design: dose 2 mg/kg, route intravenous; details: in vivo; how it was run: as §4
[16] = Volume of distribution at steady state in rat at 2 mg/kg, iv; type: ADME, organism-based; design: dose 2 mg/kg, route intravenous; details: in vivo, read-out: Vdss; how it was run: as §4
[17] = Cytotoxicity against human PBMC assessed as cell viability at 10 uM by alamar blue assay; type: cell-based; details: read-out: Activity
[18] = Cmax in rat at 2 mg/kg, iv; type: ADME, organism-based; design: dose 2 mg/kg, route intravenous; details: in vivo; how it was run: as §4
[19] = AUC in rat at 2 mg/kg, iv; type: ADME, organism-based; design: dose 2 mg/kg, route intravenous; details: plasma; how it was run: as §4
[20] = Selectivity ratio of IC50 for IKK1 to IC50 for IKK2
How it was run: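 Buffer was 25 mM Tris-HCl pH 7.5 with 7.5 mM MgCl2, 1 mM DTT, 5% glycerol and 470 µg/mL BSA. IKK-2 was typically 3 µg/mL final. Reactions ran 60 min at room temperature, stopped with 33 mM EDTA. Phospho-IκBα was read by fluorescence-polarization competition of a fluorescein phosphopeptide for an anti-phospho antibody. Ratio = IKK1 IC50/IKK2 IC50.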

Tyrosine-protein kinase BTK, sequence (Q06187 whole entry): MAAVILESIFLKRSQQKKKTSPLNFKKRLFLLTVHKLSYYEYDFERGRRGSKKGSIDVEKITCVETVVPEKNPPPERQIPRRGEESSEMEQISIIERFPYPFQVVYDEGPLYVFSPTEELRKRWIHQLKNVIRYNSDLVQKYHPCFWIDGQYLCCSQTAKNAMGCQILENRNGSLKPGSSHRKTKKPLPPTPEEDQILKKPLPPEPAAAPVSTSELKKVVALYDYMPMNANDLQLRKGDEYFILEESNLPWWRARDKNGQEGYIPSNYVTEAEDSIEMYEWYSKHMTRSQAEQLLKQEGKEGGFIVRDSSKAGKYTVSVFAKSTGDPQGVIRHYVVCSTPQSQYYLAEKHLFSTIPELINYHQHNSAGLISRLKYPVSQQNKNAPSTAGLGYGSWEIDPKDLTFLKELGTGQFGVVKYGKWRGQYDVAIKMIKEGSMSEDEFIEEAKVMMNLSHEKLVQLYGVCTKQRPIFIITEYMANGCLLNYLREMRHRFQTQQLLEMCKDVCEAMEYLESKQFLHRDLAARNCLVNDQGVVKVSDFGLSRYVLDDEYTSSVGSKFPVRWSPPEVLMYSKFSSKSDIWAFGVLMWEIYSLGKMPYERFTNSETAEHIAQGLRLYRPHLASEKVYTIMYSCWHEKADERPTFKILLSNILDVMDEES
Serine/threonine-protein kinase PLK1, sequence (P53350 whole entry): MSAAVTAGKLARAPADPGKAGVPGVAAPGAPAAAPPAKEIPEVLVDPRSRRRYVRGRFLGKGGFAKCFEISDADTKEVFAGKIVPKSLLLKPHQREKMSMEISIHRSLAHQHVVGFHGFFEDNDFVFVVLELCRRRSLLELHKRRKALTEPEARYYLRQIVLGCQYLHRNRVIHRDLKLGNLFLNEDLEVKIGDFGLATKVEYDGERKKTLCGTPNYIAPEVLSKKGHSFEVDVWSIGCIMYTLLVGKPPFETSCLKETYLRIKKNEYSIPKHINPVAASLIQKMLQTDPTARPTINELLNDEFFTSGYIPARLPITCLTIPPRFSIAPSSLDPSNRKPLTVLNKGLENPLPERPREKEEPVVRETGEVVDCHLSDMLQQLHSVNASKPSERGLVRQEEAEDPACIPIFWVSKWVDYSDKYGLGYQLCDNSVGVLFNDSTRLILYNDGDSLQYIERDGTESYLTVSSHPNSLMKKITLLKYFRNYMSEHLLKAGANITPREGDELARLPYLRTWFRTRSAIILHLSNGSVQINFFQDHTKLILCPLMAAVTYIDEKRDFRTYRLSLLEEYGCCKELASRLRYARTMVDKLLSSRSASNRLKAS
Proto-oncogene tyrosine-protein kinase Src, sequence (P12931 2-536 limits assumed): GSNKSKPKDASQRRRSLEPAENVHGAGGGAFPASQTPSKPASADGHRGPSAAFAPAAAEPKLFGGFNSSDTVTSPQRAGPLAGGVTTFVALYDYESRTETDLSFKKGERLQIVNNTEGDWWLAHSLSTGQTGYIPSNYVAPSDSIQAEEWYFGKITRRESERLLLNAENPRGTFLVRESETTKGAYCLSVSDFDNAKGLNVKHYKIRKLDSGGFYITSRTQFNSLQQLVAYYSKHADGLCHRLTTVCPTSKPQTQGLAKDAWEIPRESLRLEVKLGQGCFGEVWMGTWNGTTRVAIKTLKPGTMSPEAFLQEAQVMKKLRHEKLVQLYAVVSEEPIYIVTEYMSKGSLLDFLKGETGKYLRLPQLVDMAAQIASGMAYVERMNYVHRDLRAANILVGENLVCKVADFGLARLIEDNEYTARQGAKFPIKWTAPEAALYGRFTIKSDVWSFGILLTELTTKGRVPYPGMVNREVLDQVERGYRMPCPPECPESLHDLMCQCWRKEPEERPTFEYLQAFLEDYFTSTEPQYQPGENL

SMILES	IC50 [1] [µM]	IC50 [2] [µM]	IC50 [3] [µM]	IC50 [4] [µM]	IC50 [5] [µM]	IC50 [6] [µM]	IC50 [7] [µM]	IC50 [8] [µM]	IC50 [9] [µM]	IC50 [10] [µM]	CL [11] [nmol/mg/min]	CL [12] [nmol/mg/min]	clearance [13] [mL/min/kg]	CL [14] [nmol/mg/min]	half-life [15] [min]	Vd [16] [L/kg]	viability at 10 µM [17] [%]	Cmax [18] [nM]	AUC [19] [µM·h]	Ratio IC50 [20]
CNc1nc2sc(-c3cccc(CNC(C)=O)c3)nc2c2c1ncn2C	< 50	9.1	< 50	0.022	< 50	0.35	12	1.9	17	31										
CNc1nc2sc(-c3ccc(F)cc3)nc2c2c1ncn2C				0.026				3.1			0.13	0.21	67	0.095	36	3.2	74	1600	1.6	
CNc1nc2c(nc(-c3ccccc3)n2C)c2c1ncn2C	< 50	19	< 50	0.52	12	0.44	14	4.3	14	23	0.13	0.12		0.08						
CC(=O)NCCNc1nc2sc(-c3ccc(F)cc3)nc2c2c1ncn2C				0.033				5			0.003	0.065	16	0	24	0.5	80	4700	2.7	
CNc1nc2sc(-c3ccccc3)nc2c2c1ncn2C				0.006				3.5			0.09	0.25	42	0.12	72	2.8		3000	2.8	580
CNc1nc2oc(-c3ccccc3)nc2c2c1ncn2C	< 50	17	< 50	0.011	< 50		17	0.27	23	16	0.09	0.23		0.14						
